Measured values reported in ChEMBL document CHEMBL3352113, “Cytoprotective pyridinol antioxidants as potential therapeutic agents for neurodegenerative and mitochondrial diseases” (Bioorg Med Chem, 2014).
The source made the active and inactive calls. The calls are words filed in the database; no cut-off is given here.

What was measured:
[1] = system: Lymphocyte; experiment: Increase in ATP production in CoQ10-deficient lymphocytes (unknown origin) assessed as cellular ATP level at 10 uM after 48 hrs using luciferin-luciferase reaction by bioluminescence assay relative to control; format: functional
How it was run: (§1)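 CoQ10-deficient lymphocyte line GM17932 grown in glucose-free RPMI 1640 with 25 mM galactose, 2 mM glutamine and 10% dialyzed FBS, forcing oxidative phosphorylation. Incubated with compounds at 5, 10 or 25 µM for 48 h. Total intracellular ATP measured by luciferin–luciferase reaction, expressed as % of untreated control.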

[2] = system: Lymphocyte; experiment: Inhibition of oxidative stress-induced mitochondrial membrane depolarization in diethyl maleate-treated human lymphocytes obtained from FRDA patient assessed as cells with intact mitochondrial membrane potential pretreated for 16 hrs using TMRM by FACS analysis; format: functional, cell-based
[3] = system: Lymphocyte; experiment: Cytoprotective activity in human lymphocytes obtained from Leigh's syndrome patient assessed as viable cells at 0.1 uM after 16 hrs by trypan blue exclusion assay; format: functional; conditions: read-out: Activity
How it was run: (§2)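 Lymphocytes from FRDA or Leigh's syndrome patients, grown in RPMI-1640 with 15% fetal calf serum and 2 mM glutamine, kept in log phase. Test agents at 0.1, 0.5 and 2.5 µM; diethyl maleate (DEM) added to deplete glutathione and induce oxidative stress. Viability expressed relative to untreated cells (100%). Values are mean ± SD/SEM as tabulated.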

[4] = system: Lymphocyte; experiment: Cytoprotective activity in human lymphocytes obtained from Leigh's syndrome patient assessed as viable cells at 0.5 uM after 16 hrs by trypan blue exclusion assay; format: functional; conditions: read-out: Activity; how it was run: as §2
[5] = system: Lymphocyte; experiment: Cytoprotective activity in human lymphocytes obtained from FRDA patient assessed as viable cells at 0.1 uM after 16 hrs by trypan blue exclusion assay; format: functional; conditions: read-out: Activity; how it was run: as §2
[6] = organism: Bos taurus; experiment: Inhibition of bovine heart mitochondrial NADH oxidase complex I/III/IV assessed as remaining activity by spectrophotometry relative to untreated control
[7] = system: Lymphocyte; experiment: Inhibition of ROS generation in diethyl maleate-treated human lymphocytes obtained from FRDA patient compound pretreated at 100 to 500 nM for 16 hrs using DCFH-DA by FACS analysis; format: functional, cell-based
How it was run: (§3)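 FRDA lymphocytes pretreated with compounds at 100, 250 and 500 nM for 16 h, then given DEM for 80 min to raise ROS. Stained with DCFH-DA for 15 min, then DCF fluorescence read by flow cytometry. Reported as % ROS scavenging; mean ± SEM of three experiments run in duplicate.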

[8] = Metabolic stability in bovine liver microsomes at 25 uM after 30 mins by reverse phase HPLC analysis; format: ADME, Bos taurus; conditions: cattle, read-out: Stability
How it was run: (§4)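 Compounds incubated 30 min with activated bovine liver microsomes. Remaining parent compound quantified by reversed-phase HPLC and expressed as % recovered; mean ± SD.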

[9] = system: Lymphocyte; experiment: Inhibition of oxidative stress-induced mitochondrial membrane depolarization in diethyl maleate-treated human lymphocytes obtained from FRDA patient assessed as cells with intact mitochondrial membrane potential at 500 nM pretreated for 16 hrs using TMRM by FACS analysis (reference value: 95%); format: functional; set-up: scale not given: the % may be the effect or the level left
[10] = system: Lymphocyte; experiment: Increase in ATP production in CoQ10-deficient lymphocytes (unknown origin) assessed as cellular ATP level at 25 uM after 48 hrs using luciferin-luciferase reaction by bioluminescence assay relative to control; format: functional; how it was run: as §1
[11] = system: Lymphocyte; experiment: Increase in ATP production in CoQ10-deficient lymphocytes (unknown origin) assessed as cellular ATP level at 5 uM after 48 hrs using luciferin-luciferase reaction by bioluminescence assay relative to control; format: functional; how it was run: as §1
[12] = system: Lymphocyte; experiment: Cytoprotective activity in human lymphocytes obtained from FRDA patient assessed as viable cells after 16 hrs by trypan blue exclusion assay; format: functional, cell-based; how it was run: as §2
[13] = Drug metabolism in bovine liver microsomes at 25 uM after 30 mins by reverse phase HPLC analysis; format: ADME, Bos taurus; conditions: cattle, read-out: Drug metabolism; how it was run: as §4
[14] = organism: Bos taurus; experiment: Inhibition of bovine heart mitochondrial NADH oxidase complex I/III/IV assessed as remaining activity at 5 uM by spectrophotometry relative to untreated control
[15] = system: Lymphocyte; experiment: Inhibition of ROS generation in diethyl maleate-treated human lymphocytes obtained from FRDA patient compound pretreated for 16 hrs using DCFH-DA by FACS analysis; format: functional, cell-based; how it was run: as §3
[16] = organism: Bos taurus; experiment: Inhibition of bovine heart mitochondrial NADH oxidase complex I/III/IV assessed as remaining activity at 10 uM by spectrophotometry relative to untreated control
[17] = system: Lymphocyte; experiment: Cytoprotective activity in human lymphocytes obtained from Leigh's syndrome patient assessed as viable cells at 2.5 uM after 16 hrs by trypan blue exclusion assay; format: functional; conditions: read-out: Activity; how it was run: as §2
[18] = system: Lymphocyte; experiment: Cytoprotective activity in human lymphocytes obtained from FRDA patient assessed as viable cells at 2.5 uM after 16 hrs by trypan blue exclusion assay; format: functional; conditions: read-out: Activity; how it was run: as §2
[19] = system: Lymphocyte; experiment: Inhibition of lipid peroxidation in diethyl maleate-treated human lymphocytes obtained from FRDA patient at 100 to 250 nM after 16 hrs using C11-BODIPY581/591 by FACS analysis; format: functional, cell-based
How it was run: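 FRDA lymphocytes depleted of glutathione with DEM, probed with C11-BODIPY581/591. Green (oxidized) fluorescence read by flow cytometry at 490/510 nm. Median mean fluorescence taken relative to untreated control and converted to % lipid peroxidation scavenging; mean ± SEM, n = 3.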

[20] = organism: Bos taurus; experiment: Inhibition of bovine heart mitochondrial NADH oxidase complex I/III/IV assessed as remaining activity at 1 uM by spectrophotometry relative to untreated control
[21] = system: Lymphocyte; experiment: Cytoprotective activity in human lymphocytes obtained from Leigh's syndrome patient assessed as viable cells after 16 hrs by trypan blue exclusion assay; format: functional, cell-based; how it was run: as §2
[22] = system: Lymphocyte; experiment: Inhibition of oxidative stress-induced mitochondrial membrane depolarization in diethyl maleate-treated human lymphocytes obtained from FRDA patient assessed as cells with intact mitochondrial membrane potential at 100 nM pretreated for 16 hrs using TMRM by FACS analysis (reference value: 95%); format: functional; set-up: scale not given: the % may be the effect or the level left
[23] = system: Lymphocyte; experiment: Cytoprotective activity in human lymphocytes obtained from FRDA patient assessed as viable cells at 0.5 uM after 16 hrs by trypan blue exclusion assay; format: functional; conditions: read-out: Activity; how it was run: as §2
[24] = system: Lymphocyte; experiment: Inhibition of oxidative stress-induced mitochondrial membrane depolarization in diethyl maleate-treated human lymphocytes obtained from FRDA patient assessed as cells with intact mitochondrial membrane potential at 250 nM pretreated for 16 hrs using TMRM by FACS analysis (reference value: 95%); format: functional; set-up: scale not given: the % may be the effect or the level left

CCCCCCCCCCCCCCCCc1c(C)c(N(C)C)nc(C)c1O
Activity [1]: 80%
inhibition [2]: Dose-dependent effect
viability at 0.1 µM [3]: 11%
viability at 0.5 µM [4]: 56%
viability at 0.1 µM [5]: 52%
inhibition [6]: Dose-dependent effect
inhibition [7]: Active
remaining at 0.5 h, 25 µM [8]: 70%
Activity [9]: 91%
Activity [10]: 37%
Activity [11]: 96%
Activity [12]: Dose-dependent effect
metabolised at 0.5 h, 25 µM [13]: 20%
Activity [14]: 93%
inhibition [15]: Dose-dependent effect
Activity [16]: 86%
viability at 2.5 µM [17]: 85%
viability at 2.5 µM [18]: 84%
inhibition [19]: Active
Activity [20]: 95%
Activity [21]: Dose-dependent effect
Activity [22]: 62%
viability at 0.5 µM [23]: 75%
Activity [24]: 83%
